Key:
[1] = test system: human NMT1 versus Trypanosoma brucei NMT; experiment: Selectivity ratio of IC50 for human NMT1 to IC50 for Trypanosoma brucei NMT; type: toxicity; settings: read-out: Ratio IC50
How it was run: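 Both enzymes assayed by SPA in the same buffer: 0.125 μM [3H]myristoyl-coA, 0.5 μM biotinylated CAP5.5 peptide, 5 nM NMT, 22–23 °C. Reactions stopped at 15 min for HsNMT1 and 50 min for TbNMT. The ratio is HsNMT IC50 divided by TbNMT IC50.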

[2] = Inhibition of Trypanosoma brucei NMT using [3H]-myristoyl-coA/biotinylated CAP5.5 as substrate after 50 mins by scintillation proximity assay
How it was run: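 TbNMT scintillation proximity assay at 22–23 °C, with test compound dilutions added in DMSO. Reaction: 30 mM Tris pH 7.4, 0.5 mM EDTA, 0.5 mM EGTA, 1.25 mM DTT, 0.1% Triton X-100, 0.125 μM [3H]myristoyl-coA, 0.5 μM biotinylated CAP5.5 peptide, 5 nM enzyme. Enzyme added first, then substrate mix to start; stopped after 50 min with phosphoric acid pH 4.0/MgCl2/SPA beads; scintillation counting.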

[3] = target: T1, Glycylpeptide N-tetradecanoyltransferase 1 (Homo sapiens, UniProt P30419); experiment: Inhibition of human NMT1 using [3H]-myristoyl-coA/biotinylated CAP5.5 as substrate after 15 mins by scintillation proximity assay
T1 sequence (P30419 whole entry): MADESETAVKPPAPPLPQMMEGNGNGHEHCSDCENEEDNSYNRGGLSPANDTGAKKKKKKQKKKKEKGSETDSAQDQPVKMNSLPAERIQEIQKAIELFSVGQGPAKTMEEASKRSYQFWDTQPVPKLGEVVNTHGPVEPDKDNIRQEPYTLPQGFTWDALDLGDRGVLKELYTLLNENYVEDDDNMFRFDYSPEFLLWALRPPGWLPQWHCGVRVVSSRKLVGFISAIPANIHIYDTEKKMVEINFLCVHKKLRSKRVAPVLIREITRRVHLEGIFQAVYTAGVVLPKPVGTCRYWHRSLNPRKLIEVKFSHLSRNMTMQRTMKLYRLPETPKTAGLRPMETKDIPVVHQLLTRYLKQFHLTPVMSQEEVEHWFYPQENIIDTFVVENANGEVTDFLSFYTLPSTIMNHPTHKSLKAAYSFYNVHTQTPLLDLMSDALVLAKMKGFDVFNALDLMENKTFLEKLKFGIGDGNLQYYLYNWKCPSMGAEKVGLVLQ

[4] = test system: Trypanosoma brucei brucei; experiment: Antitrypanosomal activity against bloodstream form of Trypanosoma brucei brucei s427 after 69 hrs by resazurin-based […] analysis; type: functional, organism-based; settings: s427, 69 h
How it was run: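 Bloodstream T. b. brucei s427 was grown in modified HMI9 (56 μM 1-thioglycerol in place of 2-mercaptoethanol) and counted by hemocytometer. Cells (10^4/ml) were added to compound in DMSO and incubated 69 h at 37 °C, 5% CO2. Resazurin (50 μM final) was then added for 4 h more. Fluorescence read at ex 528/em 590 nm.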

[5] = Intrinsic clearance in CD1 mouse liver microsomes at 1 uM measured up to 30 mins by UPLC-MS/MS method; type: ADME, microsome; settings: 0.5 h
human NMT = experiment: Therapeutic index, ratio of IC50 for human NMT to EC50 for bloodstream form of Trypanosoma brucei brucei s427; type: toxicity; settings: read-out: Ratio IC50/EC50
[6] = target: Voltage-gated inwardly rectifying potassium channel KCNH2 (Homo sapiens, UniProt Q12809); experiment: Inhibition of human ERG by patch clamp assay
Sequence of Voltage-gated inwardly rectifying potassium channel KCNH2 (Q12809 whole entry): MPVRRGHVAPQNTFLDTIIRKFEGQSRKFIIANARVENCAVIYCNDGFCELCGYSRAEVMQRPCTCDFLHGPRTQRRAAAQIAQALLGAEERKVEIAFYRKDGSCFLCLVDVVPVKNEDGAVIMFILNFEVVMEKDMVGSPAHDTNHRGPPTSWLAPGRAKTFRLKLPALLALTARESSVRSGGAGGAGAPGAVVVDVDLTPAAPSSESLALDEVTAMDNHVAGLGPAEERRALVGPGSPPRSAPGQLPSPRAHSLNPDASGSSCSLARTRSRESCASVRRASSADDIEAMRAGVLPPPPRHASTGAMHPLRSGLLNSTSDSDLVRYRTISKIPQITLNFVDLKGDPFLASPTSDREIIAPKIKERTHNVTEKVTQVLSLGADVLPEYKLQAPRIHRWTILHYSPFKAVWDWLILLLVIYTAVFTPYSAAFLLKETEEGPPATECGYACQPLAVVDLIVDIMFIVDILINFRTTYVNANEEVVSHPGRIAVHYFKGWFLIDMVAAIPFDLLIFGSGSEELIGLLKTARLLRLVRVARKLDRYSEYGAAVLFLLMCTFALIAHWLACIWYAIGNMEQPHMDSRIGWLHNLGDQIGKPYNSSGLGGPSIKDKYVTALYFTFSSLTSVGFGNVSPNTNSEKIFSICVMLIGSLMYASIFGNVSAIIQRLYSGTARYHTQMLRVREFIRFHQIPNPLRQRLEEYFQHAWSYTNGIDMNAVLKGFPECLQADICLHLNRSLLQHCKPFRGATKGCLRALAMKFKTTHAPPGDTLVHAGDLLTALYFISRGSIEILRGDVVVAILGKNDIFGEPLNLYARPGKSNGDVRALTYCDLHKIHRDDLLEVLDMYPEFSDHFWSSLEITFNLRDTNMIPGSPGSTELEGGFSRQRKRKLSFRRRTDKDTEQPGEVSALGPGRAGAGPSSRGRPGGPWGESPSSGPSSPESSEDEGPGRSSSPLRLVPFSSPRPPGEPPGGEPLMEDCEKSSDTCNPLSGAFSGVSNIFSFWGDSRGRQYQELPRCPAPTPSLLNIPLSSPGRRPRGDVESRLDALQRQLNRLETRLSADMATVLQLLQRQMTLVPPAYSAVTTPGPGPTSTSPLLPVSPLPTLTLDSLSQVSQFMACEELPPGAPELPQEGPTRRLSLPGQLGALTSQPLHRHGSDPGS

| Structure (SMILES) | selectivity ratio [1] | IC50 [2] [nM] | IC50 [3] [nM] | EC50 [4] [nM] | CLH [5] [mL/min/g] | selectivity ratio (human NMT) | IC50 [6] [nM] |
| --- | --- | --- | --- | --- | --- | --- | --- |
| Cn1cc2c(NS(=O)(=O)c3ccc(Br)cc3)c(C3CCCC3)ccc2n1 | > 3.8 | 26000 | > 100000 | > 50000 | – | – | – |
| CC(C)Cc1ccc2nn(C)cc2c1NS(=O)(=O)c1ccc(Br)cc1 | > 91 | 1100 | > 100000 | > 50000 | – | – | – |
| O=S(=O)(Nc1c(-c2ccccc2)ccc2ncccc12)c1ccc(Br)cc1 | – | > 100000 | > 100000 | 50000 | – | – | – |
| CC(C)Cc1ccc2ncccc2c1NS(=O)(=O)c1ccc(CCCN2CCN(C)CC2)cc1 | – | 7 | – | 84 | 2.3 | – | – |
| COC(=O)c1ccc(N2CCCC2)c(NS(=O)(=O)c2ccc(Br)cc2)c1 | > 100 | 800 | > 100000 | 21000 | – | > 4.8 | – |
| CC(C)Cc1ccc2ncccc2c1NS(=O)(=O)c1ccc(CCCCN2CCN3CCC[C@@H]3C2)cc1 | – | 12 | – | 250 | 8.9 | – | – |
| CC(C)Cc1ccc2ncccc2c1NS(=O)(=O)c1ccc(CCCOC[C@@H]2CNCCO2)cc1 | – | < 5 | – | 39 | – | – | – |
| O=S(=O)(Nc1c(CC2CCCCC2)ccc2ncccc12)c1ccc(Br)cc1 | > 71 | 1400 | > 100000 | 23000 | 33 | > 4.3 | – |
| CC(C)Cc1ccc2nn(C)cc2c1NS(=O)(=O)c1ccc(CCCC2CCN(C)CC2)cc1 | – | < 5 | – | 5 | 1.2 | – | – |
| CC(C)Cc1ccc2nn(C)cc2c1NS(=O)(=O)c1ccc(CCCN2CCCN(C)CC2)cc1 | – | 5 | – | 16 | – | – | – |
| COc1ccc(S(=O)(=O)Nc2cc(C(=O)O)ccc2N2CCCCCC2)cc1 | – | > 100000 | – | – | – | – | – |
| CCC(CC)c1ccc2ncccc2c1NS(=O)(=O)c1ccc(Br)cc1 | > 17 | 5700 | > 100000 | > 50000 | – | – | – |
| CC(C)Cc1ccc2ncccc2c1NS(=O)(=O)c1ccc(Br)cc1 | > 59 | 1700 | > 100000 | > 50000 | > 50 | – | – |
| O=S(=O)(Nc1cc(-c2cccnc2)ccc1N1CCCC1)c1ccc(Br)cc1 | – | 39000 | – | – | – | – | – |
| CC(C)Cc1ccc2ncccc2c1NS(=O)(=O)c1ccc(CCCCN2C[C@@H](C)N[C@@H](C)C2)cc1 | – | 16 | – | 350 | – | – | – |
| COC(=O)c1ccc(N2CCCCC2)c(NS(=O)(=O)c2ccc(Br)cc2)c1 | – | > 100000 | – | – | – | – | – |
| COC(=O)c1ccc(N2CCCCCC2)c(NS(=O)(=O)c2ccc(OC)cc2)c1 | > 100 | 1000 | > 100000 | 12000 | – | 8.3 | – |
| CC(C)Cc1ccc2ncccc2c1NS(=O)(=O)c1ccc(CCCCN2CCNCC2)cc1 | – | 10 | – | 180 | 1.3 | – | – |
| O=C1OCc2c1ccc(N1CCCC1)c2NS(=O)(=O)c1ccc(Br)cc1 | – | > 100000 | – | – | – | – | – |
| CC(C)Cc1ccc2nn(C)cc2c1NS(=O)(=O)c1ccc(CCCOC[C@H]2CCCN2C)cc1 | – | < 5 | – | 20 | – | – | – |
| COC(=O)c1cccc(NS(=O)(=O)c2ccc(Br)cc2)c1 | – | > 100000 | – | – | – | – | – |
| CC(C)Cc1ccc2ncccc2c1NS(=O)(=O)c1ccc(CCCN2CCCN(C)CC2)cc1 | – | < 5 | – | 18 | 3.7 | – | – |
| CC(C)Cc1ccc2nn(C)cc2c1NS(=O)(=O)c1ccc(CCCCN2CCCN(C)CC2)cc1 | – | < 5 | – | 35 | 4 | – | – |
| COC(=O)c1ccc(N2CCCC2)c(NS(=O)(=O)c2ccc(OC)cc2)c1 | > 100 | 700 | > 100000 | 15000 | – | > 6.7 | – |

| Structure (SMILES) | selectivity ratio [1] | IC50 [2] [nM] | IC50 [3] [nM] | EC50 [4] [nM] | CLH [5] [mL/min/g] | selectivity ratio (human NMT) | IC50 [6] [nM] |
| --- | --- | --- | --- | --- | --- | --- | --- |
| CC(C)Cc1ccc2ncccc2c1NS(=O)(=O)c1ccc(CCCC2CCN(C)CC2)cc1 | – | < 5 | – | 9 | 2.6 | – | – |
| O=S(=O)(Nc1c(C2CCCCC2)ccc2ncccc12)c1ccc(Br)cc1 | > 1.6 | 63000 | > 100000 | 39000 | 38 | > 2.6 | – |
| CC(C)Cc1ccc2nn(C)cc2c1NS(=O)(=O)c1ccc(CCCOC[C@H]2CN(C)CCO2)cc1 | – | < 5 | – | 9 | 22 | – | – |
| CN1CCC(CCCCc2ccc(S(=O)(=O)Nc3c(N4CCCC4)ccc4ncccc34)cc2)CC1 | 110 | 11 | 1200 | 76 | – | 16 | – |
| CC(C)Cc1ccc2ncccc2c1NS(=O)(=O)c1ccc(CCCCC2CCN(C)CC2)cc1 | – | < 5 | – | 19 | 6.2 | – | – |
| Cn1cc2c(NS(=O)(=O)c3ccc(Br)cc3)cccc2n1 | > 3.7 | 27000 | > 100000 | > 50000 | 6.3 | – | – |
| Cn1cc2c(NS(=O)(=O)c3ccc(Br)cc3)c(CC3CCCCC3)ccc2n1 | > 59 | 1700 | > 100000 | > 50000 | – | – | – |
| CC(C)Cc1ccc2nn(C)cc2c1NS(=O)(=O)c1ccc(CCCOC[C@@H]2COCCN2C)cc1 | – | 9 | – | 76 | – | – | – |
| CC(C)Cc1ccc2nn(C)cc2c1NS(=O)(=O)c1ccc(CCCOC[C@H]2COCCN2C)cc1 | – | 7 | – | 220 | 20 | – | 3100 |
| CC(C)Cc1ccc2nn(C)cc2c1NS(=O)(=O)c1ccc(CCCOC[C@@H]2CN(C)CCO2)cc1 | – | < 5 | – | 26 | 24 | – | – |
| Cn1cc2c(NS(=O)(=O)c3ccc(Br)cc3)c(N3CCCC3)ccc2n1 | > 3.7 | 27000 | > 100000 | 24000 | 33 | > 4.1 | – |
| Cc1ccc2ncccc2c1NS(=O)(=O)c1ccc(Br)cc1 | > 3 | 33000 | > 100000 | – | 3.6 | – | – |
| CC(C)Cc1ccc2ncccc2c1NS(=O)(=O)c1ccc(CCCO[C@H]2C[C@H]3CC[C@@H](C2)N3C)cc1 | – | < 5 | – | 9 | 2.3 | – | – |
| O=S(=O)(Nc1ccc2scnc2c1)c1ccc(Br)cc1 | – | 24000 | – | – | – | – | – |
| CC(C)Cc1ccc2ncccc2c1NS(=O)(=O)c1ccc(CCCO[C@@H]2CCCN(C)C2)cc1 | – | < 5 | – | 39 | – | – | – |
| CC(C)Cc1ccc2ncccc2c1NS(=O)(=O)c1ccc(CCCCC2CCNCC2)cc1 | – | < 5 | – | 21 | 1.5 | – | – |
| CC(C)Cc1ccc2nn(C)cc2c1NS(=O)(=O)c1ccc(CCCCN2CCN3CCC[C@@H]3C2)cc1 | – | 14 | – | 140 | 3.7 | – | – |
| O=S(=O)(Nc1c(Cc2ccccc2)ccc2ncccc12)c1ccc(Br)cc1 | > 16 | 6200 | > 100000 | > 50000 | 23 | – | – |
| Cn1cc2c(NS(=O)(=O)c3ccc(Br)cc3)c(C3CCCCC3)ccc2n1 | > 5.9 | 17000 | > 100000 | 32000 | – | > 3.1 | – |
| O=S(=O)(Nc1cccc2ncccc12)c1ccc(Br)cc1 | > 1.1 | 87000 to 90000 | > 100000 | > 50000 | – | – | – |
| O=S(=O)(Nc1c(N2CCCC2)ccc2ncccc12)c1ccc(Br)cc1 | 5.5 | 7500 | 41000 | 11000 | 27 | 3.7 | – |
| O=S(=O)(Nc1c(N2CCCCCC2)ccc2ncccc12)c1ccc(Br)cc1 | – | 690 | – | 18000 | > 50 | – | – |
| CC(C)Cc1ccc2ncccc2c1NS(=O)(=O)c1ccc(CCCOC[C@@H]2CN(C)CCO2)cc1 | – | < 5 | – | 33 | – | – | – |
| O=S(=O)(Nc1c(C2CCCC2)ccc2ncccc12)c1ccc(Br)cc1 | – | 3200 | – | > 50000 | > 50 | – | – |

From ChEMBL document CHEMBL4229565 (J Med Chem, 2018)
